# Source: PubChem BioAssay
# Hits are enriched below; roughly 1.8% of the tested compounds scored in any of these assays.
# PABP polyA inh: PABP-poly(A) binding inhibition | P11940 | PABP-poly(A) RNA binding, fluorescence polarization | calls only at 35 µM | actives 1% (n = 290,000);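 note: calls also rest on retests at 20 µM and on dose response follow-up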
# eIF4H inh: inhibitors of RNA binding by human eIF4H | eIF4H fluorescence polarization binding assay | inhibition, % at 35 µM | AID 2012 | actives 0.94% (n = 290,000) | Q15056;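 note: calls also rest on retests at 20 µM and on dose response follow-up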
# eIF4E 4G PPI: eIF4E/eIF4G interaction inhibition in translation initiation. P63073+Q04637. TR-FRET eIF4E-eIF4GI(517-606) binding, 2 h. inhibition, % at 21.7 µM. actives 0.37% (n = 220,000). AID 782;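 active = inhibition above about 30%, limit read from the data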
# HCV core dimer: blocks dimerization of HCV core protein; actives 0.33% (n = 300,000); inhibition, % at 5 µM; TR-FRET GST/Flag-core106 dimerization, 1536-well;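 active = inhibition above the mean of all tested compounds plus 3 SD, set per screening campaign, cut at about 45% in these data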
#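 Assay system – GST-tagged and Flag-tagged HCV core protein residues 1-106 · Quantity – core106 proteins, GST 13.5 nM and Flag 17 nM · Benchmarks – unlabelled core106 and no-GST-core106 wells · Read-out basis – percent inhibition of core106 dimerization signal · Detection – time-resolved FRET, ex 340 nm, em 617 and 671 nm · Schedule – 4 h at 22.5 °C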
# SUMO HTRF inh: SUMOylation inhibition; HTRF SUMOylation assay, SAE1/SAE2 + UBC9, in vitro; actives 0.36% (n = 290,000); inhibition, % at 35 µM; P63279; in the data active = inhibition above about 50%, passing the limit was not always enough; inconclusive = no clear call, values can overlap the other calls
# PABP1 MLLE inh: blocks PAM2 peptide binding to the PABP1 MLLE domain | P11940 | GST-MLLE / FITC-PAM2 fluorescence polarization | inhibition, % at 20 µM | actives 0.36% (n = 360,000); in the data active = inhibition above about 35%, passing the limit was not always enough
# Hits are given with their value; - = inactive; ? = inconclusive; . = no result given; + = active, no number; [ ] = remark or other dose. Unless noted, the rule behind the calls is not given here.
SMILES,PABP polyA inh,eIF4H inh,eIF4E 4G PPI,HCV core dimer,SUMO HTRF inh,PABP1 MLLE inh
O=C(NC(=S)Nc1ccc2c(c1)OCCO2)c1ccccc1F,-,-,-,-,-,-
C[C@H](NC(=O)C1CCN(S(=O)(=O)c2ccccc2)CC1)C(=O)NCc1ccc(Cl)cc1Cl,-,-,.,-,-,-
CCOC(=O)c1nnn(-c2nonc2N)c1COc1ccccc1,+,-,-,-,-,-
CN1CCc2c(sc3nc(SCC(N)=O)n(-c4ccccc4)c(=O)c23)C1,+,122,-,-,-,-
Cc1ccc(C(=O)Oc2coc(CSc3nnc(NC(=O)c4cccs4)s3)cc2=O)cc1,+,90.1,-,-,-,-
Cc1c(C#N)c(NC(=O)CCl)n(Cc2cccs2)c1C,+,74,-,-,-,-
CCN1CCN(C(=O)CCc2nnc(CCCCc3ccccc3)o2)[C@@H](C)C1=O,-,-,-,-,-,-
Cc1ccc([C@H]2C[C@@H](O)[C@H](n3cc(-c4ccc(F)cc4)nn3)CN2C(=O)c2cccs2)cc1,.,.,.,.,.,-
O=C1C2CC=C(Cl)CC2C(=O)N1CCN1CCOCC1 (stereo not drawn),-,-,-,-,-,-
O=C1c2ccccc2S(=O)(=O)N1CC(O)Cn1ccc2ccccc21 (stereo not drawn),+,88,-,-,-,-
CCOC(=O)C1CCN(C(=O)Nc2ccccc2Cl)CC1,-,-,-,-,-,-
CCc1ccccc1NS(=O)(=O)c1ccc2c(c1)NC(=O)CC(=O)N2,+,+,-,-,-,-
O=C(O)c1ccccc1Nc1ccnc(Cl)n1,-,-,74.5,-,-,-
O=C(CCS(=O)(=O)c1cccs1)N1CCCC1,-,-,50,-,-,-
C=CCn1c(-c2cc(OC)c(OC)c(OC)c2)n[nH]c1=S,-,-,44,-,-,-
NNC(=O)c1ccc(CN2C(=O)c3cccc4cccc2c34)cc1,-,-,-,-,-,-
CCOCC(=O)Nc1nc2ccc(C)cc2s1,-,-,-,-,-,41
O=C(O)c1cccc(-n2cccc2/C=C\[N+](=O)[O-])c1,+,-,-,-,-,-
Cc1ccccc1C1C(C#N)=C2N=C(N)c3c(sc4c3CCCCC4)N2C2=C1C(=O)CCC2 (stereo not drawn),+,78,-,-,-,-
O=[N+]([O-])c1ccc(/C=C/C2=NN(c3ccccc3)C(c3ccco3)C2)o1 (stereo not drawn),-,-,-,.,-,-
COc1cc(C)c(CN2CCN(S(=O)(=O)c3ccc(Cl)s3)CC2)cc1OC,.,.,.,.,.,-
COc1cccc(C(=O)C2CCCN(Cc3cccc(-n4cccn4)c3)C2)c1 (stereo not drawn),-,-,-,-,-,-
COC(=O)c1ccc(C2NC(C(=O)O)CS2)cc1 (stereo not drawn),-,-,-,-,-,-
Clc1ccc(-c2cn3cccnc3n2)cc1Cl,+,71,-,-,-,-
Cn1c(CC(=O)Nc2ccc(Cl)c(Cl)c2)n[nH]c1=S,-,-,-,-,-,-
SMILES,PABP polyA inh,eIF4H inh,eIF4E 4G PPI,HCV core dimer,SUMO HTRF inh,PABP1 MLLE inh
O=C(O)c1cccc(-n2cccc2/C=N/O)c1,+,92,-,-,-,-
Cc1c(C#N)c(NC(=O)CCl)n(Cc2ccccc2)c1C,-,-,-,-,-,-
CCc1ccc(NC(=S)Nc2ccc3[nH]c(=O)[nH]c3c2)cc1,+,1.7,-,-,-,-
COc1ccc(S(=O)(=O)N(C)c2ccc(C(=O)NCc3ccccn3)cc2)cc1OC,-,-,.,-,-,-
O=C(O)CCNc1ccc2c(c1)OCCO2,+,83,-,-,-,-
Cc1ccc(S(=O)(=O)/N=C2/C=C(Sc3ncn[nH]3)C(=O)c3ccccc32)c(C)c1,-,-,-,-,96,.
COc1ccc(NC(=O)CSc2n[nH]c(-c3ccccc3)n2)cc1S(N)(=O)=O,.,.,.,.,.,-
N#Cc1cccc(N2[C@@H](Cc3cc4ccccc4n3Cc3ccccc3)COC[C@H]2Cc2ccc3ccccc3c2)c1,.,.,.,.,.,-
O=C(O)COc1ccc2c(c1)O/C(=C\c1cccs1)C2=O,-,-,-,-,-,-
CCCN(C(=O)COc1ccc(Cl)cc1Cl)c1c(N)n(Cc2ccccc2)c(=O)[nH]c1=O,-,-,-,-,-,-
O=C(COC(=O)c1c(F)cccc1F)Nc1ccc2[nH]c(=O)[nH]c2c1,-,57,-,-,-,-
CC(Oc1ccc(Br)cc1)C(=O)Nc1cc(Cl)ccc1N1CCN(C)CC1 (stereo not drawn),.,.,.,-,.,-
CCCCCCN=C(C)c1ccccc1O,-,-,-,-,-,-
Nc1c(C(=O)NC2CC2)sc2nc3c(c(-c4ccco4)c12)CC/C3=C/c1ccco1,-,-,-,104,?,-
COC(=O)CCCC1=CC2=CC(=O)C(C)(OC(=O)c3cccs3)C(=O)C2=CN1C1CC1 (stereo not drawn),+,87,-,-,-,-
COc1ccc(Cn2c3nc4ccccc4nc3c3c(=O)n(Cc4ccco4)c(C)nc32)cc1,+,54,.,.,-,.
COC(=O)c1ccccc1NC(=O)CCS(=O)(=O)c1ccc(Br)s1,-,-,-,-,-,-
COc1ccc(C(C)=O)cc1CSc1nnc(-c2ccncc2)o1,-,-,.,-,-,-
CN(C)CC1(C)Cc2ccsc2C1O (stereo not drawn),.,.,.,.,.,-
COc1cccc(C(=O)C2CCCN(Cc3cccn3-c3cccnc3)C2)c1 (stereo not drawn),+,-,-,-,-,-
Cn1c(=O)c2c(nc(NCC3CCCC(CN)C3)n2Cc2ccc(Cl)cc2Cl)n(C)c1=O (stereo not drawn),-,-,.,-,-,-
COc1ccc(CCNC(=O)Cn2cnc3c(cnn3-c3ccccc3Cl)c2=O)cc1OC,-,-,31[fluorescence artefact?],-,-,-
CCN1/C(=C2\OC(=S)N(C)C2=O)C=Cc2ccccc21,-,-,-,-,-,-
Cc1csc(NC(=O)CS(=O)(=O)c2ccccc2)n1,+,83,-,-,-,-
NC(=O)COC(=O)c1cccc(NS(=O)(=O)/C=C/c2ccccc2)c1,-,-,-,-,-,-
O=C(CSc1cn[nH]n1)Nc1ccc(O)c(C(=O)O)c1,-,-,.,-,-,38
O=C(c1nc2ccccn2c1CN1CCCC(O)C1)N1CCN(C2CCCCC2)CC1 (stereo not drawn),-,-,.,-,-,42
Cc1cc2cc(CNC(=O)Cc3ccc([N+](=O)[O-])cc3)ccc2[nH]1,-,-,-,-,-,-
O=C(O)c1cccc(NC(=S)NC(=O)c2cccc(OCc3ccccc3)c2)c1,-,-,.,-,-,40
